The target in assay [1] is Delta-aminolevulinic acid dehydratase (Pseudomonas aeruginosa (strain ATCC 15692 / PAO1 / 1C / PRS 101 / LMG12228)) (UniProt Q59643). Description: Stimulation of Pseudomonas aeruginosa PAO1 recombinant PBGS using 5-ALA as substrate at […].
Assay [2] addresses T1, Delta-aminolevulinic acid dehydratase (Escherichia coli (strain K12)) (UniProt P0ACB2).
T1 sequence (whole entry): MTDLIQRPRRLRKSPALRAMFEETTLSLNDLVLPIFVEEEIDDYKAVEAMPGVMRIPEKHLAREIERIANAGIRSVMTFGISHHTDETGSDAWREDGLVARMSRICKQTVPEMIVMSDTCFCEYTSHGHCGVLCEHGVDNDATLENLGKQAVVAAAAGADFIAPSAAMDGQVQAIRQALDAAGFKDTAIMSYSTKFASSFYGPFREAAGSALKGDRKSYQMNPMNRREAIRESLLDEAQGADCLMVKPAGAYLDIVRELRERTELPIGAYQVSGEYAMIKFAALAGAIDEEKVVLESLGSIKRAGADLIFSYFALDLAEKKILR
Description: Stimulation of Escherichia coli recombinant PBGS using 5-ALA as substrate at […].

In assay [3] the target is T1, Delta-aminolevulinic acid dehydratase (Escherichia coli (strain K12)). The experiment in a line: Inhibition of Escherichia coli recombinant PBGS using 5-ALA as substrate at […].
The target of assay [4] is T2, Delta-aminolevulinic acid dehydratase (Wolbachia sp. subsp. Brugia malayi (strain TRS), UniProt Q5GSR3).
T2 sequence (Q5GSR3 whole entry): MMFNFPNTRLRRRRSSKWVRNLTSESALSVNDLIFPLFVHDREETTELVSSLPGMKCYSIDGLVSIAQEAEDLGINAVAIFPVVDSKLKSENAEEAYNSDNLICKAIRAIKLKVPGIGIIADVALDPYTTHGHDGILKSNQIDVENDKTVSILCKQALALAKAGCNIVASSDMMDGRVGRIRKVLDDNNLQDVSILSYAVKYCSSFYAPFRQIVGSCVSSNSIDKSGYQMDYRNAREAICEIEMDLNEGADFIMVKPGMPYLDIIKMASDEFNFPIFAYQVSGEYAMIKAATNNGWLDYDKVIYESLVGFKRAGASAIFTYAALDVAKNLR
The experiment in a line: Inhibition of C-terminal His-tagged Wolbachia PBGS using 5-ALA as substrate.

Assay [5] concerns Toxoplasma gondii. Description: Inhibition of Toxoplasma gondii recombinant PBGS using 5-ALA as substrate at […].
In assay [6] the target is Delta-aminolevulinic acid dehydratase (Yersinia enterocolitica W22703) (UniProt F4MUJ9). The experiment in a line: Stimulation of Yersinia enterocolitica recombinant PBGS expressed in Escherichia coli using 5-ALA as substrate at […].
Assay [7] has as its target T3, Delta-aminolevulinic acid dehydratase (Drosophila melanogaster, UniProt Q9VTV9).
T3 sequence (Q9VTV9 whole entry): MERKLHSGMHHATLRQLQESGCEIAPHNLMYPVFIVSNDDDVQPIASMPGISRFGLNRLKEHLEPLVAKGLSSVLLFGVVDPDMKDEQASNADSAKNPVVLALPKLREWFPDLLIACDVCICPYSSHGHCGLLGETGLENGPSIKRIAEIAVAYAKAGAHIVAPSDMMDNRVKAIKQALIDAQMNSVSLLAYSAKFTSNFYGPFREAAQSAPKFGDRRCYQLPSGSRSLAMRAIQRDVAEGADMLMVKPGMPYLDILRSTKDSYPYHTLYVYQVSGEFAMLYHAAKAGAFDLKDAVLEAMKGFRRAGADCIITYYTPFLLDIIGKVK
Description: Inhibition of Drosophila melanogaster recombinant PBGS using 5-ALA as substrate.

The target in assay [8] is T4, Delta-aminolevulinic acid dehydratase (Homo sapiens, UniProt P13716).
T4 sequence (P13716 whole entry): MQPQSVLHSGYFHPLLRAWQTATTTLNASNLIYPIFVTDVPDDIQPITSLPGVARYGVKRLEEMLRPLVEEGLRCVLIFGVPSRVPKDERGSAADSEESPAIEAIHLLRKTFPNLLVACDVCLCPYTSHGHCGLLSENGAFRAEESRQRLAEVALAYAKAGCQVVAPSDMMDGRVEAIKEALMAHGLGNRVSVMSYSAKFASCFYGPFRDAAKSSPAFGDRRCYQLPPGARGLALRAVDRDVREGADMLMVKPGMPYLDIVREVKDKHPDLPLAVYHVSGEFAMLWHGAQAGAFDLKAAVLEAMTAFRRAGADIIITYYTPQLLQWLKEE
Description: Inhibition of human PBGS using 5-ALA as substrate.

In assay [9] the target is T5, Delta-aminolevulinic acid dehydratase, chloroplastic (Pisum sativum, UniProt P30124).
T5 sequence (P30124 whole entry): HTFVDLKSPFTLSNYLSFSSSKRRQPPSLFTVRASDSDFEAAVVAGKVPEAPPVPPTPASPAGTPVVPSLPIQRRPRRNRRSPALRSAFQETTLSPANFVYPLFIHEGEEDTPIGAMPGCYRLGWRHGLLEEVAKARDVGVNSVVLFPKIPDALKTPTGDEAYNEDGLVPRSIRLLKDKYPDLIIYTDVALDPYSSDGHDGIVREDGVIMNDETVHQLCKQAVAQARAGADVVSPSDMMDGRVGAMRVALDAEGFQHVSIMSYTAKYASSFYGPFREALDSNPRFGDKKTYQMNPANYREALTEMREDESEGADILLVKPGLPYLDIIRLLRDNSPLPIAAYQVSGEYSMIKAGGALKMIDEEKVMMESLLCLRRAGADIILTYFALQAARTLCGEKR
Description: Inhibition of Pisum sativum PBGS using 5-ALA as substrate. Further details: species or system Lathyrus oleraceus. The method in brief: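 Pea (P. sativum) PBGS at 300 nM subunit in 100 mM BTP-HCl pH 8.5 with 1 mM MgCl2, 5 mM DTT and 0.2 mM 5-ALA, 15 min at 36 °C. Porphobilinogen detected with Ehrlich's reagent. Activity normalized to 6.7% DMSO control as 100%. IC50 from variable-slope normalized-response fit.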

In assay [10] the target is Delta-aminolevulinic acid dehydratase (Yersinia enterocolitica W22703) (UniProt F4MUJ9). Description: Inhibition of Yersinia enterocolitica recombinant PBGS expressed in Escherichia coli using 5-ALA as substrate at […].
Assay [11] has as its system Toxoplasma gondii. The experiment in a line: Stimulation of Toxoplasma gondii recombinant PBGS using 5-ALA as substrate at […].
Assay [12] has as its target Delta-aminolevulinic acid dehydratase (Pseudomonas aeruginosa (strain ATCC 15692 / PAO1 / 1C / PRS 101 / LMG12228)) (UniProt Q59643). Description: Inhibition of Pseudomonas aeruginosa PAO1 recombinant PBGS using 5-ALA as substrate at […].

As usually defined, the IC50 is the point on the concentration scale where inhibition reaches its midpoint.

Calls of active or inactive are those of the source. The calls are words filed in the database; no cut-off is given here.

Chain of Delta-aminolevulinic acid dehydratase (Pseudomonas aeruginosa (strain ATCC 15692 / PAO1 / 1C / PRS 101 / LMG12228)) (Q59643 whole entry): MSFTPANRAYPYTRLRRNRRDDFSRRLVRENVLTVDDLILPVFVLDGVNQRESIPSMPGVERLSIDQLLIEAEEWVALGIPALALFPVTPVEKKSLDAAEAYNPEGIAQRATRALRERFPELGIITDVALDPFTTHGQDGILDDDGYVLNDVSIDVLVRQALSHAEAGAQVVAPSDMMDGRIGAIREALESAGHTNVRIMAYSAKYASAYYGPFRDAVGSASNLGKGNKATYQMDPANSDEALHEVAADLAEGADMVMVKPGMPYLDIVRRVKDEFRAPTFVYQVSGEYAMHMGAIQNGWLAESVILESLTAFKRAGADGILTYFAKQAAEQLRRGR
Chain of Delta-aminolevulinic acid dehydratase (Yersinia enterocolitica W22703) (F4MUJ9 as listed by the source): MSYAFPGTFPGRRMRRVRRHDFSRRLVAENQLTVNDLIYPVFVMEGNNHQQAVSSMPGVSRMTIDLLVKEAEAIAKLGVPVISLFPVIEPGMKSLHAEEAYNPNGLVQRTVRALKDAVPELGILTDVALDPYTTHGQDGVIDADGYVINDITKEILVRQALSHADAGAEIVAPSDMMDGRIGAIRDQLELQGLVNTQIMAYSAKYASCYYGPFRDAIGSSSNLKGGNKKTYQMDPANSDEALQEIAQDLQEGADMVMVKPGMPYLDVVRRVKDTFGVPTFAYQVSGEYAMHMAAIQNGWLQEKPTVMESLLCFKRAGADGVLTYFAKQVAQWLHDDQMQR

Regarding `Cc1cccc(Cn2cnc3cc(C(=O)O)ccc32)c1`, the Smax (in [1]; in [2]; in assay [6]; in the assay on Toxoplasma gondii [11]) was 100% throughout. The inhibition result (in assay [3]; in the assay on Toxoplasma gondii [5]; in [10]; in [12]) was “inactive” each time. In addition, the IC50 was 134 µM in assay [4], 371 µM in assay [7], 222 µM in assay [8] and 95.9 µM in [9].
For `O=C(NCCc1nc2cccc(C(=O)O)c2n1Cc1cccc(C(F)(F)F)c1)c1cccs1`, the Smax in assay [1] came to 100%; in [2], 100%; in [6] it was 118%; with Toxoplasma gondii [11] it was 113%. In addition, the inhibition result in assay [3] and in [12] was “inactive” throughout. Besides, the IC50 was 164 µM in assay [4], > 1000 µM in assay [7] and > 500 µM in assay [9].
In the case of `O=C(O)c1ccc2nc(CCNC(=O)c3cccs3)n(Cc3cccc(C(F)(F)F)c3)c2c1`, the Smax in [1] came out at 100%; in [2], 100%; in [6], 131%. The inhibition result in assay [3] and in [12] was “inactive” in each case. Also, the IC50 in assay [4] is 317 µM; in assay [7], 257 µM; in assay [9] it was 89 µM.
`O=C(O)c1ccc2c(c1)ncn2Cc1ccccc1`: the Smax (in assay [1]; in assay [2]; in assay [6]; in the assay on Toxoplasma gondii [11]) was 100% in each case. The inhibition entry (in [3]; in the assay on Toxoplasma gondii [5]; in assay [10]; in assay [12]) was “inactive” in each case. Further, the IC50 in assay [4] came out at 197 µM; in [7], 1030 µM; in [8] it was 213 µM; in assay [9], 182 µM.
Take `O=C(O)c1ccc2[nH]c(CCNC(=O)c3cccs3)nc2c1`: the Smax (in assay [1]; in assay [2]; in assay [6]; with Toxoplasma gondii [11]) was 100% throughout. Further, the inhibition result (in assay [3]; with Toxoplasma gondii [5]; in assay [10]; in assay [12]) was “inactive” throughout. In addition, the results for the 50% inhibitory concentration (IC50) in [4], in assay [7] and in assay [9] were 500 µM, 448 µM and 114 µM, respectively.
For the compound `O=C(O)c1ccc2c(c1)ncn2Cc1ccccc1C(F)(F)F`, the Smax (in assay [1]; in [2]; in assay [6]; in the assay with Toxoplasma gondii [11]) was 100% in each case. Also, the inhibition result (in [3]; in the assay with Toxoplasma gondii [5]; in assay [10]; in assay [12]) was “inactive” each time. Also, the IC50 is 293 µM in assay [4], > 1000 µM in assay [7], 145 µM in assay [8] and 64.3 µM in [9].
`COc1cccc(Cn2cnc3cc(C(=O)O)ccc32)c1`: the Smax (in assay [1]; in assay [2]; in [6]; in the assay on Toxoplasma gondii [11]) was 100% throughout. The inhibition entry (in assay [3]; in the assay with Toxoplasma gondii [5]; in assay [10]; in assay [12]) was “inactive” each time. The 50% inhibitory concentration (IC50) in assay [4] was 205 µM; in assay [7], 370 µM; in assay [8], 156 µM; in assay [9], 155 µM.
Consider `O=C(O)c1ccc2c(c1)ncn2Cc1ccc(C(F)(F)F)cc1`, for which the Smax (in [1]; in assay [2]; in [6]; in the assay on Toxoplasma gondii [11]) was 100% throughout. In addition, the inhibition entry (in assay [3]; in the assay on Toxoplasma gondii [5]; in assay [10]; in assay [12]) was “inactive” in each case. Further, the half-maximal inhibitory concentration (IC50) in assay [4] was 87.7 µM; in assay [7], 620 µM; in assay [8] it was 173 µM; in [9], 43.1 µM.
Regarding `Cn1cnc2cc(C(=O)O)ccc21`, the Smax (in assay [1]; in assay [2]; in assay [6]; in the assay on Toxoplasma gondii [11]) was 100% each time. For the same compound, the inhibition result (in assay [3]; with Toxoplasma gondii [5]; in assay [10]; in assay [12]) was “inactive” in each case. For the same compound, the IC50 in assay [7] was > 1000 µM; in [9], 257 µM.
`O=C(O)c1ccc2[nH]cnc2c1`: the Smax (in assay [1]; in assay [2]; in assay [6]; in the assay on Toxoplasma gondii [11]) was 100% in each case. The inhibition result (in [3]; with Toxoplasma gondii [5]; in assay [10]; in assay [12]) was “inactive” each time. The IC50 in assay [4] is 500 µM; in [7], > 1000 µM; in [8] it was 511 µM; in assay [9], > 500 µM.
